Data as given in ChEMBL document CHEMBL1147889, “Synthesis of 6- and 9-alkylaminomethyl furoflavones as gastroprotective agents” (2007).

What was measured:
Format in all cases: functional, Stomach
Rattus norvegicus [1] = assay: Gastroprotective activity against ethanol-induced gastric ulcer in fasted rat accessed as gastric ulcer index at 20 mg/kg, ip; details: route intraperitoneal
How it was run: (§1)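 Rats housed singly, fasted 36 h; test drug given, then 1 h later ulcer induced by oral 1 ml 70% ethanol in distilled water. Killed by cervical dislocation 1 h after ethanol; stomach opened along greater curvature, saline-rinsed, pinned flat. Ulcers counted; each lesion length measured by Vernier caliper, summed as ulcer index. Mean, SD, SE; one-way ANOVA then LSD pairwise test.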

Rattus norvegicus [2] = species: Rattus norvegicus; assay: Preventive index against ethnol-induced gastric ulcer rat in treated group to control group
How it was run: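 Preventive index = percentage inhibition of gastric mucosal damage: PI = 100 − (ulcer index of treated group / ulcer index of control group × 100). Ulcer index is the summed caliper-measured lesion lengths, taken 1 h after oral 1 ml 70% ethanol in 36 h fasted rats dosed 1 h before ethanol. Compared by one-way ANOVA.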

Rattus norvegicus [3] = assay: Gastroprotective activity against ethanol-induced gastric ulcer in fasted rat accessed as number of ulcer at 20 mg/kg, ip; details: route intraperitoneal; how it was run: as §1

| Structure (SMILES) | Activity (Rattus norvegicus [1]) [mm] | Preventive_index (Rattus norvegicus [2]) | Activity (Rattus norvegicus [3]) |
| --- | --- | --- | --- |
| COc1c2ccoc2cc2oc(-c3ccc(Cl)cc3)cc(=O)c12 | 33.2 | 34.5 | 25.5 |
| COc1c2occc2c(OC)c2c(=O)c(CN3CCN(C)CC3)c(-c3cccnc3)oc12 | 28.2 | 44.4 | 18.8 |
| COc1c2ccoc2cc2oc(-c3ccccc3)c(CN3CCOCC3)c(=O)c12 | 29.6 | 41.6 | 21.8 |
| COc1ccc(-c2cc(=O)c3c(OC)c4ccoc4cc3o2)cc1 | 24 | 52.6 | 19.7 |
| O=c1cc(-c2ccccc2)oc2cc3occc3c(O)c12 | 38.3 | 24.3 | 25.5 |
| COc1c2ccoc2c(CN2CCOCC2)c2oc(-c3cccnc3)cc(=O)c12 | 40.8 | 19.5 | 25 |
| COc1c2ccoc2c(CN2CCN(C)CC2)c2oc(-c3cccnc3)cc(=O)c12 | 29.7 | 41.5 | 23.7 |
| O=c1cc(-c2ccc(Cl)cc2)oc2cc3occc3c(O)c12 | 33.5 | 33.9 | 22.2 |
| O=c1cc(-c2ccc(Cl)cc2)oc2c(CN3CCOCC3)c3occc3c(O)c12 | 42.5 | 16.1 | 28.5 |
| COc1c2ccoc2cc2oc(-c3cccnc3)c(CN(C)C)c(=O)c12 | 31 | 38.8 | 21.2 |
| COc1c2ccoc2c(CN2CCOCC2)c2oc(-c3ccccc3)cc(=O)c12 | 39.8 | 21.4 | 27.8 |
| COc1c2ccoc2c(CN2CCOCC2)c2oc(-c3ccc(Cl)cc3)cc(=O)c12 | 37.2 | 26.6 | 26 |
| O=c1cc(-c2ccccc2)oc2c(CN3CCOCC3)c3occc3c(O)c12 | 37.5 | 26 | 26.5 |
| COc1c2ccoc2cc2oc(-c3ccccc3)cc(=O)c12 [PINNATIN] | 34.8 | 31.3 | 23.7 |
